Laboratory results reported in ChEMBL document CHEMBL2169813, “Cell death triggered by synthetic flavonoids in human leukemia cells is amplified by the inhibition of extracellular signal-regulated kinase signaling” (Eur J Med Chem, 2012).
The source made the active and inactive calls. The calls are words filed in the database; no cut-off is given here.

Key:
[1] = test system: HL-60; assay: Induction of apoptosis in human HL60 cells assessed as hypodiploid cells level incubated for 24 hrs in presence of 2 uM p38MAPK inhibitor SB203580 by flow cytometry; assay type: functional, cell-based
Procedure, shortened: (§1)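 HL-60 cells preincubated 1 h with PD98059 (10 µM), SP600125 (10 µM) or SB203580 (2 µM), then treated with compound. Hypodiploid (apoptotic) cells quantified by flow cytometry of propidium iodide-stained nuclei. Three independent experiments, each in triplicate.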

[2] = test system: HL-60; assay: Induction of apoptosis in human HL60 cells assessed as hypodiploid cells level incubated for 24 hrs in presence of 10 uM JNK/SAPK inhibitor SP600125 by flow cytometry; assay type: functional, cell-based; procedure, shortened: as §1
[3] = biological target: T1, Mitogen-activated protein kinase; ERK1/ERK2 (Homo sapiens) (UniProt P27361+P28482); assay: Induction of ERK1/2 phosphorylation in human HL60 cells after 30 mins in presence of 10 uM MEK1/2 inhibitor PD98059 by Western blotting; assay type: cell-based; conditions: HL-60
Procedure, shortened: (§2)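 HL-60 cells (1 × 10⁶/mL) treated with compound (10–30 µM) for various times. Where used, PD98059 (10 µM) was added 1 h beforehand. Lysates run on 10% SDS-PAGE and immunoblotted for phosphorylated ERK 1/2, JNK/SAPK or p38MAPK. Blots stripped and reprobed for the total kinase as loading control.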

[4] = test system: HL-60; assay: Increase in apoptosis in human HL60 cells assessed as hypodiploid cells level incubated for 24 hrs in presence of 10 uM MEK1/2 inhibitor PD98059 by flow cytometry (reference value: 16%); assay type: functional; procedure, shortened: as §1
[5] = biological target: T2, c-Jun N-terminal kinase, JNK (Homo sapiens) (UniProt P45983+P53779+P45984); assay: Induction of JNK/SAPK phosphorylation in human HL60 cells after 6 hrs by Western blotting; assay type: cell-based; conditions: HL-60; procedure, shortened: as §2
[6] = biological target: T1, Mitogen-activated protein kinase; ERK1/ERK2 (Homo sapiens); assay: Induction of ERK1/2 phosphorylation in human HL60 cells after 6 hrs by Western blotting; assay type: cell-based; conditions: HL-60; procedure, shortened: as §2
[7] = biological target: T3, MAP kinase p38 (Homo sapiens) (UniProt O15264+Q15759+Q16539+P53778); assay: Induction of p38MAPK phosphorylation in human HL60 cells after 2 hrs by Western blotting; assay type: cell-based; conditions: HL-60; procedure, shortened: as §2
[8] = biological target: T3, MAP kinase p38 (Homo sapiens); assay: Induction of p38MAPK phosphorylation in human HL60 cells after 30 mins by Western blotting; assay type: cell-based; conditions: HL-60; procedure, shortened: as §2
[9] = biological target: T2, c-Jun N-terminal kinase, JNK (Homo sapiens); assay: Induction of JNK/SAPK phosphorylation in human HL60 cells after 30 mins by Western blotting; assay type: cell-based; conditions: HL-60; procedure, shortened: as §2
[10] = test system: HL-60; assay: Induction of apoptosis in human HL60 cells assessed as hypodiploid cells level at 30 uM incubated for 24 hrs in presence of caspase-9 inhibitor z-LEHD-fmk by flow cytometry; assay type: functional, cell-based
Procedure, shortened: (§3)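 HL-60 cells given 30 µM compound for 24 h, alone or with z-VAD-fmk (100 µM), z-DEVD-fmk, z-IETD-fmk or z-LEHD-fmk (each 50 µM). Propidium iodide staining, hypodiploid cells quantified by flow cytometry. Three independent experiments, each in triplicate.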

[11] = test system: HL-60; assay: Induction of apoptosis in human HL60 cells assessed as hypodiploid cells level at 30 uM incubated for 24 hrs in presence of caspase-8 inhibitor z-IETD-fmk by flow cytometry; assay type: functional, cell-based; procedure, shortened: as §3
[12] = test system: HL-60; assay: Induction of apoptosis in human HL60 cells assessed as hypodiploid cells level at 30 uM incubated for 24 hrs in presence of caspase-3 and -7 inhibitor z-DEVD-fmk by flow cytometry; assay type: functional, cell-based; procedure, shortened: as §3
[13] = test system: HL-60; assay: Induction of apoptosis in human HL60 cells assessed as hypodiploid cells level at 30 uM incubated for 24 hrs in presence of caspase inhibitor z-VAD-fmk by flow cytometry; assay type: functional, cell-based; procedure, shortened: as §3
[14] = test system: HL-60; assay: Induction of procaspase-7 processing in human HL60 cells at 30 uM incubated for 24 hrs by immunoblotting method; assay type: functional, cell-based
Procedure, shortened: (§4)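 HL-60 cells (1 × 10⁶/mL) exposed to compound, harvested at 24 h. Lysed in Tris-HCl pH 7.4/Triton X-100 buffer with phosphatase and protease inhibitors, 15 min at 4 °C. Equal protein run on SDS-PAGE (7.5% PARP, 12.5% caspases) and immunoblotted on PVDF. β-Actin used as loading control.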

[15] = test system: HL-60; assay: Induction of procaspase-3 processing in human HL60 cells at 30 uM incubated for 24 hrs by immunoblotting method; assay type: functional, cell-based; procedure, shortened: as §4
[16] = test system: HL-60; assay: Induction of procaspase-6 processing in human HL60 cells at 30 uM incubated for 24 hrs by immunoblotting method; assay type: functional, cell-based; procedure, shortened: as §4
[17] = test system: HL-60; assay: Induction of Bid protein cleavage in human HL60 cells at 30 uM incubated for 24 hrs by Western blotting method; assay type: functional, cell-based; procedure, shortened: as §4
[18] = test system: HL-60; assay: Induction of procaspase-9 cleavage in human HL60 cells at 30 uM incubated for 24 hrs by immunoblotting method; assay type: functional, cell-based; procedure, shortened: as §4
[19] = test system: HL-60; assay: Induction of procaspase-8 hydrolysis in human HL60 cells at 30 uM incubated for 24 hrs by immunoblotting method; assay type: functional, cell-based; procedure, shortened: as §4
[20] = test system: HL-60; assay: Induction of cytochrome-c release in human HL60 cells at 30 uM incubated for 24 hrs by immunoblotting method; assay type: functional, cell-based
Procedure, shortened: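 HL-60 cells treated 24 h with 30 µM compound. Cytosolic extracts immunoblotted for cytochrome c released from mitochondria. β-Actin used as loading control.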

[21] = test system: HL-60; assay: Induction of caspase activation in human HL60 cells assessed as increase in PARP cleavage at 30 uM incubated for 24 hrs by immunoblotting method; assay type: functional, cell-based; procedure, shortened: as §4
[22] = test system: HL-60; assay: Induction of p21'Cip1 protein expression in human HL60 cells at 30 uM incubated for 24 hrs by Western blotting method; assay type: functional, cell-based; procedure, shortened: as §4
[23] = test system: HL-60; assay: Induction of cyclin D1 protein expression in human HL60 cells at 30 uM incubated for 24 hrs by Western blotting method; assay type: functional, cell-based; procedure, shortened: as §4
[24] = test system: HL-60; assay: Cell cycle arrest in human HL60 cells assessed as accumulation at S phase at 30 uM incubated for 24 hrs by flow cytometry (reference value: 16.7 +/- 0.5%); assay type: functional
[25] = test system: HL-60; assay: Cell cycle arrest in human HL60 cells assessed as accumulation at G2/M phase at 30 uM incubated for 24 hrs by flow cytometry (reference value: 33.2 +/- 2.1%); assay type: functional
[26] = test system: HL-60; assay: Cell cycle arrest in human HL60 cells assessed as accumulation at G1 phase at 30 uM incubated for 24 hrs by flow cytometry (reference value: 48 +/- 1.6%); assay type: functional
[27] = test system: HL-60; assay: Cell cycle arrest in human HL60 cells assessed as accumulation at G2/M phase at 10 uM incubated for 24 hrs by flow cytometry (reference value: 33.2 +/- 2.1%); assay type: functional
[28] = test system: HL-60; assay: Cell cycle arrest in human HL60 cells assessed as accumulation at G1 phase at 10 uM incubated for 24 hrs by flow cytometry (reference value: 48 +/- 1.6%); assay type: functional
[29] = test system: HL-60; assay: Cell cycle arrest in human HL60 cells assessed as accumulation at S phase at 10 uM incubated for 24 hrs by flow cytometry (reference value: 16.7 +/- 0.5%); assay type: functional
[30] = test system: HL-60; assay: Cell cycle arrest in human HL60 cells assessed as accumulation at subG1 phase at 10 uM incubated for 24 hrs by flow cytometry (reference value: 2.3 +/- 0.5%); assay type: functional
[31] = test system: HL-60; assay: Induction of DNA fragmentation in human HL60 cells at 30 uM incubated for 24 hrs by agarose gel electrophoresis; assay type: functional, cell-based
Procedure, shortened: (§5)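 HL-60 cells treated with the indicated concentrations. Genomic DNA extracted, run on agarose gel and visualised under UV after ethidium bromide staining, looking for internucleosomal fragmentation.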

[32] = test system: HL-60; assay: Induction of DNA fragmentation in human HL60 cells at 10 uM incubated for 24 hrs by agarose gel electrophoresis; assay type: functional, cell-based; procedure, shortened: as §5
[33] = test system: HL-60; assay: Induction of apoptosis in human HL60 cells assessed as incidence of condensed and fragmented chromatin at 30 uM incubated for 24 hrs by fluorescent microscopy; assay type: functional, cell-based
[34] = test system: HL-60; assay: Cytotoxicity against human HL60 cells up to 30 uM after 72 hrs by MTT assay; assay type: functional, cell-based
[35] = test system: PBMC; assay: Cytotoxicity against human proliferating PBMCs up to 30 uM; assay type: cell-based
Procedure, shortened: (§6)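 HL-60 cells, quiescent (fresh) PBMC and phytohemagglutinin-activated healthy human PBMC cultured 48 h over a concentration range of compound. Proliferation measured. Means ± SE of two independent experiments, each in triplicate.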

[36] = test system: PBMC; assay: Cytotoxicity against human fresh PBMCs up to 30 uM; assay type: cell-based; procedure, shortened: as §6
[37] = test system: HL-60; assay: Cytotoxicity against human HL60 cells after 72 hrs by MTT assay; assay type: functional, cell-based; conditions: HL-60, 72 h
Procedure, shortened: (§7)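 MTT colorimetric assay on HL-60 and HL-60/MX1 cells (RPMI 1640, 10% heat-inactivated FBS), 72 h exposure, absorbance 570 nm. IC50 obtained graphically by curve fitting. Means ± S.E. of three independent experiments, each in triplicate.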

[38] = biological target: T1, Mitogen-activated protein kinase; ERK1/ERK2 (Homo sapiens); assay: Induction of ERK1/2 phosphorylation in human HL60 cells after 30 mins by Western blotting; assay type: cell-based; conditions: HL-60; procedure, shortened: as §2
[39] = test system: HL-60; assay: Cell cycle arrest in human HL60 cells assessed as accumulation at subG1 phase at 30 uM incubated for 24 hrs by flow cytometry (reference value: 2.3 +/- 0.5%); assay type: functional
[40] = Cytotoxicity against human HL60/MX1 cells after 72 hrs by MTT assay; assay type: functional, cell-based; conditions: HL60/MX1, 72 h; procedure, shortened: as §7
[41] = test system: HL-60; assay: Cytotoxicity against human HL60 cells at 100 uM after 72 hrs by MTT assay
[42] = test system: HL-60; assay: Induction of apoptosis in human HL60 cells assessed as changes in nuclear morphology at 30 uM incubated for 24 hrs by fluorescence microscopy (reference value: 4.9 +/- 1.0%)

T1 sequence (P27361 whole entry, looked up): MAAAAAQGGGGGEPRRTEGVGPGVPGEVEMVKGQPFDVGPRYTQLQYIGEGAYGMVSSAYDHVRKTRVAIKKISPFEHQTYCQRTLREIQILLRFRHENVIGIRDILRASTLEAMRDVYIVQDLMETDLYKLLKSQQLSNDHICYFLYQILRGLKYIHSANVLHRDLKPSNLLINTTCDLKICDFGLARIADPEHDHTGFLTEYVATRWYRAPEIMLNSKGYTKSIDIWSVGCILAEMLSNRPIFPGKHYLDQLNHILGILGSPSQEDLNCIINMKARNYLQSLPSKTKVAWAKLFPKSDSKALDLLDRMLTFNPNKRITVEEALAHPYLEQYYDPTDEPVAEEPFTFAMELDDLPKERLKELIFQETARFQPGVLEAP
T1 sequence (P28482 whole entry, looked up): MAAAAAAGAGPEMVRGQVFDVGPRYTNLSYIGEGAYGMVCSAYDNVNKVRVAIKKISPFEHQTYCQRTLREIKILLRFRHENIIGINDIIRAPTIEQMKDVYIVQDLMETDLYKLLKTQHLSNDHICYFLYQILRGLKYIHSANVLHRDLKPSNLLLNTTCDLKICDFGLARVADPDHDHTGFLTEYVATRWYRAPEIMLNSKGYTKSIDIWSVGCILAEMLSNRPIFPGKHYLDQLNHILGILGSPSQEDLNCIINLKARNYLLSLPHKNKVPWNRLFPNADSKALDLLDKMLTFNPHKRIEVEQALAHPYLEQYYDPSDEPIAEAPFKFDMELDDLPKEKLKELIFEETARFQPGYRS

COC(=O)c1c(C)c(C)cc2c(=O)cc(-c3ccccc3Cl)oc12
Activity [1]: Active | Activity [2]: Active | Activity [3]: inactive | Activity [4]: 32% | Activity [5]: Active | Activity [6]: Active | Activity [7]: inactive | Activity [8]: Active | Activity [9]: Active | Activity [10]: inactive | Activity [11]: inactive | Activity [12]: inactive | Activity [13]: inactive | Activity [14]: Active | Activity [15]: Active | Activity [16]: Active | Activity [17]: Active | Activity [18]: Active | Activity [19]: Active | Activity [20]: Active | Activity [21]: Active | Activity [22]: Active | Activity [23]: Active | Activity [24]: 7.8% | Activity [25]: 13.5% | Activity [26]: 47.2% | Activity [27]: 22.9% | Activity [28]: 54.9% | Activity [29]: 16.7% | Activity [30]: 6.3% | Activity [31]: Active | Activity [32]: Active | Activity [33]: Active | Activity [34]: Active | Activity [35]: Non-toxic | Activity [36]: Non-toxic | IC50 [37]: 9.3 µM | Activity [38]: Active | Activity [39]: 28.1% | IC50 [40]: 70.7 µM | Activity [41]: Active | Activity [42]: 30.6%
